A short description of data set [1]: Aqueous solubility of the compound by UV-vis absorption spectroscopic analysis. The format is physicochemical.
Data set [2] is described as follows: Stability of the compound in phosphate-buffered solution assessed as drug degradation under daylight condition at […] measured within 120 mins by UV-vis absorption spectroscopic analysis in presence of FBS. Conditions: buffer, 2 h. The format is physicochemical. Summed up: (§1)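 Absorbance at 410 nm followed over time in phosphate-buffered solution (pH 7.4) under daylight, without or with 0.1% FBS; stability expressed as A/A0 relative to the 0 min reading.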

Data set [3] is described as follows: Stability of the compound in phosphate-buffered solution assessed as drug degradation under daylight condition at […] measured within 120 mins by UV-vis absorption spectroscopic analysis in absence of FBS. The format is physicochemical. Conditions: buffer, 2 h. Summed up: as §1
The test system of a further data set is SGC-7901. Kind of data set: Cytotoxicity against human SGC7901 cells assessed as growth inhibition after 72 hrs by MTT assay. The format is functional, cell-based. Conditions: SGC-7901, 72 h. On the technique in general: Formazan colour is commonly taken as a measure of viable cells.
The subject of data set [4] is HepG2. Nature of the data set: Cytotoxicity against human HepG2 cells assessed as growth inhibition after 72 hrs by MTT assay. Conditions: HepG2, 72 h. The format is functional, cell-based.
The subject of data set [5] is Radical scavenging activity. Nature of the data set: Antioxidant activity assessed as DPPH free radical scavenging activity at 100 uM relative to control. The format is functional.
The nature of data set [6]: Antioxidant activity assessed as galvinoxyl free radical scavenging activity at 100 uM relative to control. The format is functional.
The nature of data set [7]: Antioxidant activity assessed as galvinoxyl free radical scavenging activity at 20 uM relative to control. The format is functional.
In another data set the test system is A549. Kind of data set: Cytotoxicity against human A549 cells assessed as growth inhibition after 72 hrs by MTT assay. The format is functional, cell-based. Conditions: A549, 72 h.
Data set [8] relates to Radical scavenging activity. Kind of data set: Antioxidant activity assessed as DPPH free radical scavenging activity. It is filed as functional.
A short description of data set [9]: Antioxidant activity assessed as galvinoxyl free radical scavenging activity. It is filed as functional.
The subject of data set [10] is Radical scavenging activity. Nature of the data set: Antioxidant activity assessed as DPPH free radical scavenging activity at 20 uM relative to control. It is filed as functional. In general terms: The DPPH test is a chemical assay of radical scavenging.
The nature of data set [11]: Antioxidant activity assessed as galvinoxyl free radical scavenging activity at 2 uM relative to control. The format is functional.
The nature of data set [12]: Antioxidant activity assessed as galvinoxyl free radical scavenging activity at 10 uM relative to control. It is filed as functional.
In data set [13] the test system is Radical scavenging activity. Nature of the data set: Antioxidant activity assessed as DPPH free radical scavenging activity at 2 uM relative to control. It is filed as functional.
A short description of data set [14]: Antioxidant activity assessed as galvinoxyl free radical scavenging activity at 1 uM relative to control. The format is functional.
Data set [15] has as its system Radical scavenging activity. Kind of data set: Antioxidant activity assessed as DPPH free radical scavenging activity at 10 uM relative to control. It is filed as functional.
Data set [16] concerns Radical scavenging activity. Kind of data set: Antioxidant activity assessed as DPPH free radical scavenging activity at 1 uM relative to control. It is filed as functional.
Data set [17] relates to HCT-116. Kind of data set: Cytotoxicity against human HCT116 cells assessed as growth inhibition after 72 hrs by MTT assay. Conditions: HCT-116, 72 h. It is filed as functional, cell-based.
The test system of data set [18] is HepG2. Kind of data set: Cell cycle arrest in human HepG2 cells assessed as accumulation at G0/G1 phase at 30 uM after 12 hrs by propidium iodide staining-based FACS flow cytometric analysis (reference value: 22.94%). It is filed as functional. (In general: A flow cytometer gives signals particle by particle.)
Data set [19] deals with HepG2. Kind of data set: Cell cycle arrest in human HepG2 cells assessed as accumulation at G2/M phase at 30 uM after 12 hrs by propidium iodide staining-based FACS flow cytometric analysis (reference value: 33.98%). The format is functional.
Data set [20] relates to HepG2. Kind of data set: Cell cycle arrest in human HepG2 cells assessed as accumulation at S phase at 30 uM after 12 hrs by propidium iodide staining-based FACS flow cytometric analysis (reference value: 22.47%). The format is functional.
In data set [21] the test system is HepG2. Nature of the data set: Ratio of curcumin IC50 to compound IC50 for human HepG2 cells. It is filed as functional.
Data set [22] deals with HCT-116. Nature of the data set: Ratio of curcumin IC50 to compound IC50 for human HCT116 cells. It is filed as functional.

The structures appear in SMILES notation.

One may read the solubility as the dissolved amount per volume that the medium holds. On to `CN(C)Cc1cc(/C=C/C(=O)/C=C/c2ccc(O)c(CN(C)C)c2)ccc1O.Cl.Cl`, for which, in [1], the solubility worked out at 368 mg/mL.

In the case of `CN(C)Cc1cc(/C=C2\CCC/C(=C\c3ccc(O)c(CN(C)C)c3)C2=O)ccc1O`, the Stability entry in data set [2] and in data set [3] was “Stable” throughout.

For orientation: IC50 means the point on the concentration scale where inhibition reaches its midpoint. As for `COc1cc(/C=C/C(=O)CC(=O)/C=C/c2ccc(O)c(C[N+](C)(C)C)c2)ccc1O`, the IC50 was 321 µM in the data set on SGC-7901 and 126 µM in the data set with HepG2 [4].

Regarding `COc1cc(/C=C2\CCC/C(=C\c3cc(CN(C)C)c(O)c(OC)c3)C2=O)cc(CN(C)C)c1O`, the Activity in data set [5] is 86.3%; in data set [6], 58.9%; in data set [7] it was 52.9%; in data set [10] it was 82.8%; in data set [11], 21.1%; in [12], 38.9%. The Activity amounted to 40.1% in [13], 8.3% in data set [14], 55% in data set [15] and 24.7% in data set [16]. For the same compound, the IC50 with SGC-7901 was determined as 25.8 µM; in the data set with A549, 51.8 µM; in [8] it was 4.8 µM; in data set [9], 16.3 µM; in the data set on HepG2 [4], 24.3 µM; with HCT-116 [17], 65.9 µM. Also, the Stability entry in [2] and in data set [3] was “Stable” each time.

In the case of `CN(C)Cc1cc(/C=C2\CCC/C(=C\c3ccc(O)c(CN(C)C)c3)C2=O)ccc1O.Cl.Cl`, in data set [1], the concentration in solution (solubility) was 303 mg/mL.

Take `CN(C)Cc1cc(/C=C2\CCC/C(=C\c3cc(CN(C)C)c(O)c(CN(C)C)c3)C2=O)ccc1O`: the Activity in [5] was 90.3%; in [6], 52.3%; in [7], 38.7%; in data set [10] it was 85.7%; in data set [11] it was 21.3%; in data set [12], 36.5%. The Activity in data set [13] was 54.5%; in [14], 13.4%; in [15], 66.6%; in data set [16], 25.9%. For the same compound, the IC50 in the data set with SGC-7901 turned out to be 45.3 µM; in the data set on A549, 35.5 µM; in data set [8], 2 µM; in [9] it was 65.9 µM; with HepG2 [4], 49.5 µM; with HCT-116 [17] it was 64.7 µM.

Turning to `COc1cc(/C=C/C(=O)CC(=O)/C=C/c2ccc(O)c(OC)c2)ccc1O` [CURCUMIN], the Activity in [5] worked out at 87.2%; in [6], 45%; in the data set with HepG2 [18], 20.46%; in data set [7], 22.2%; with HepG2 [19] it was 50.2%; in data set [10], 42%. Besides, the Activity stood at 29.33% in the data set with HepG2 [20]; 5.8% in [11]; 13.7% in [12]; 2.4% in data set [13]; 4.6% in data set [14]; 23.1% in data set [15]. For the same compound, the Activity in data set [16] was 0.3%. The IC50 in the data set on SGC-7901 was 29 µM; in the data set on A549 it was 32.2 µM; in [8] it was 26.5 µM; in data set [9], more than 100 µM; in the data set on HepG2 [4], 78.7 µM; with HCT-116 [17], 41.5 µM.

As for `COc1cc(/C=C/C(=O)CC(=O)/C=C/c2ccc(O)c(CN(C)C)c2)ccc1O`, the Activity in [5] came out at 91.2%; in [6], 51.9%; in the data set on HepG2 [18] it was 29.4%; in data set [7], 37.8%; with HepG2 [19], 24.97%; in [10], 51.7%. In addition, the Activity came out at 45.63% in the data set on HepG2 [20]; 3.1% in [11]; 16.5% in data set [12]; 5% in [13]; 0% in data set [14]; 23.4% in data set [15]. Besides, in data set [16], the Activity was 1.1%. Also, the “Ratio IC50” value in the data set with HepG2 [21] and in the data set on HCT-116 [22] was more than 10 in each case. The IC50 in the data set on SGC-7901 turned out to be 23.5 µM; in the data set with A549, 20.2 µM; in data set [8], 18.6 µM; in data set [9], 66.6 µM; in the data set on HepG2 [4], 5.2 µM; in the data set with HCT-116 [17] it was 3.7 µM. The Stability result in data set [2] and in [3] was “Unstable” throughout.

On to `CN(C)Cc1cc(/C=C2\CC/C(=C\c3ccc(O)c(CN(C)C)c3)C2=O)ccc1O`, for which the Activity in data set [5] was 90.4%; in [6], 71.8%; in data set [7] it was 46.8%; in data set [10], 86.8%; in [11] it was 13.3%; in [12] it was 30.6%. Besides, the Activity in data set [13] was 54%; in data set [14], 3.8%; in data set [15] it was 67.4%; in [16], 24.8%. Moreover, the IC50 in the data set on SGC-7901 was found to be 57.3 µM; in the data set on A549, 78.1 µM; in data set [8], 2.3 µM; in [9] it was 45 µM; in the data set with HepG2 [4], 43.6 µM; in the data set on HCT-116 [17], 142 µM.

Consider `COc1cc(/C=C2\CC/C(=C\c3cc(CN(C)C)c(O)c(OC)c3)C2=O)cc(CN(C)C)c1O`, for which the Activity in data set [5] is 88.6%; in [6] it was 58.6%; in data set [7] it was 48%; in data set [10] it was 82%; in data set [11], 12.8%; in data set [12], 35.3%. Further, the Activity is 47.9% in data set [13], 8.6% in [14], 50.9% in data set [15] and 38.6% in data set [16]. For the same compound, the concentration for half-maximal inhibition (IC50) came out at 1.8 µM in data set [8], 56.3 µM in [9], 46.2 µM in the data set with HepG2 [4] and 24.4 µM in the data set with HCT-116 [17].
